# Activity calls are given as the source filed them. Unless noted, no cut-off for these calls is given here.
# Experiments:
# U-937 [1] = experiment: Induction of cell cycle arrest in human U937 cells at 25 uM after 30 hrs; type: functional, cell-based
# How it was run: (§1)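 U937 cells in RPMI with 10% fetal calf serum, HEPES and glutamine, kept at 200000 cells/mL; treated at 25 µM for 30 h, then the distribution across cell cycle phases was analysed.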
# U-937 [2] = experiment: Induction of apoptosis in human U937 cells at 25 uM after 30 hrs; type: functional
# How it was run: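 Apoptosis read as caspase 3 activation by FACS, in U937 cells (RPMI, 10% fetal calf serum, 200000 cells/mL) exposed to 25 µM for 30 h.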
# U-937 [3] = experiment: Induction of granulocytic differentiation in human U937 cells assessed as CD11c expression at 5 uM after 30 hrs; type: functional
# How it was run: (§2)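 U937 cells treated for 30 h, then stained with PE-conjugated CD11c (PE mouse IgG1 as control) for 30 min at 4 °C in the dark and resuspended in PBS with PI (0.25 µg/mL). Read-out is percent CD11c-positive/PI-negative cells, with dead PI-positive cells excluded. Coloured compounds limited the top dose to 5 µM or lower.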
# U-937 [4] = experiment: Induction of granulocytic differentiation in human U937 cells assessed as CD11c expression at 25 uM after 30 hrs; type: functional; how it was run: as §2
# U-937 [5] = experiment: Cell cycle arrest in human U937 cells assessed as accumulation at G1/G2 phase at 25 uM after 30 hrs; type: functional, cell-based; how it was run: as §1
# U-937 [6] = experiment: Induction of granulocytic differentiation in human U937 cells assessed as CD11c expression at 1 uM after 30 hrs; type: functional; how it was run: as §2
# RmtA = RmtA (Emericella nidulans, UniProt Q5VLE3); experiment: Inhibition of Aspergillus nidulans RmtA
# How it was run: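 Enzyme was GST-RmtA fusion expressed in E. coli BL21 and glutathione-affinity purified (500 ng), preincubated with compound for 15 min at room temperature. Then 20 µg chicken erythrocyte core histones and 0.55 µCi [3H]AdoMet were added, 30 min at 30 °C. Stopped with 25% TCA, filtered, counted by liquid scintillation.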
# [7] = target: Protein arginine N-methyltransferase 1 (Homo sapiens) (UniProt Q99873); experiment: Inhibition of human recombinant PRMT1 assessed as histone H4 methylation at 50 uM
# [8] = target: Protein arginine N-methyltransferase 1 (Homo sapiens) (UniProt Q99873); experiment: Inhibition of human recombinant PRMT1 assessed as nuclear ribonucleoprotein Npl3p methylation at 100 uM
# How it was run: (§3)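 Recombinant enzymes (0.2 µg) with substrate (0.5 µg: Npl3p for PRMT1, PABP1 for CARM1, histone H3 for SET7), 0.5 µM [3H]AdoMet and 100 µM compound in PBS pH 7.4 with 3.3% v/v DMSO, 90 min at 30 °C. Products separated by 10% SDS-PAGE, transferred to PVDF, detected by fluorography on film overnight.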
# [9] = target: T1, Histone-arginine methyltransferase CARM1 (Homo sapiens) (UniProt Q86X55); experiment: Inhibition of human recombinant CARM1 assessed as poly(A) binding protein 1 methylation at 100 uM; how it was run: as §3
# T1 sequence (whole entry): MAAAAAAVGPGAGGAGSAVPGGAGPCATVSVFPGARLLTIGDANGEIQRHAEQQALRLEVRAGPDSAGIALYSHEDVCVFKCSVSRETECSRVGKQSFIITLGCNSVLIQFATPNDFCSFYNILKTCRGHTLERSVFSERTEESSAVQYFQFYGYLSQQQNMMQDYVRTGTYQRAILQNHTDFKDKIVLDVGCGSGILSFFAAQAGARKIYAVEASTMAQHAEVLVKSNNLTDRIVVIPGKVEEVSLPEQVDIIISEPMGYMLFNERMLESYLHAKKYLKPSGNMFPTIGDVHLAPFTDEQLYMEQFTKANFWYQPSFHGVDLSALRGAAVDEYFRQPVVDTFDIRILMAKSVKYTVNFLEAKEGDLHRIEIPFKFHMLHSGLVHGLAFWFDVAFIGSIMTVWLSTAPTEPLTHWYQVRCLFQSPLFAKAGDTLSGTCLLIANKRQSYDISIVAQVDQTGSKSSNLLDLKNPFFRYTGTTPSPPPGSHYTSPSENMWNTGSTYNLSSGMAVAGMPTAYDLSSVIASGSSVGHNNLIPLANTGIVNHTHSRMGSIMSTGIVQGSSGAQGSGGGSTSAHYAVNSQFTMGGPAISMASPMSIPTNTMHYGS
# [10] = target: T2, Histone-lysine N-methyltransferase SETD7 (Homo sapiens) (UniProt Q8WTS6); experiment: Inhibition of human recombinant SET7 assessed as histone H3 protein methylation at 100 uM; how it was run: as §3
# T2 sequence (whole entry): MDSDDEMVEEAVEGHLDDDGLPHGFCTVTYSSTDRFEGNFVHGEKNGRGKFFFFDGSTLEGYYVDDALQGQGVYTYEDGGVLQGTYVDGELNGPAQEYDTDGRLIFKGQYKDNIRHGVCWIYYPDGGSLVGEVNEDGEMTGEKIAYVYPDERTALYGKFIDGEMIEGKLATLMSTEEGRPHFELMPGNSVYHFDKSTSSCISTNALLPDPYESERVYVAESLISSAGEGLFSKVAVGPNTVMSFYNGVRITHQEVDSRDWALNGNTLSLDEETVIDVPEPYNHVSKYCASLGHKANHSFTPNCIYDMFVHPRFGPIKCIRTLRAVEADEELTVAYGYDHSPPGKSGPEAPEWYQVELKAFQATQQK
# U-937 [11] = experiment: Inhibition of histone H3K4 methylation in human U937 cells at 50 uM after 24 hrs; type: functional, cell-based
# How it was run: (§4)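 U937 cells treated at 50 µM for 24 h. Histones extracted with Triton buffer, then 0.2 M HCl overnight at 4 °C. 3–10 µg run on 15% SDS-PAGE and immunoblotted with anti-monomethyl-H3K4, monomethyl-H4R3 or dimethyl-H3R17 (1:500, overnight 4 °C), ECL detection. Loading controls: total H4 (H3K4), Ponceau Red (Arg marks).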
# U-937 [12] = experiment: Inhibition of histone H4R3 methylation in human U937 cells at 50 uM after 24 hrs; type: functional, cell-based; how it was run: as §4
# U-937 [13] = experiment: Inhibition of histone H3R17 methylation in human U937 cells at 50 uM after 24 hrs; type: functional, cell-based; how it was run: as §4
# U-937 [14] = experiment: Inhibition of human p300/CBP in U937 cells at 50 uM assessed as histone H3 acetylation; type: cell-based
# How it was run: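 Source was U937 nuclear extract (10 µg per assay) as p300/CBP HAT, with histone H3 substrate and compound at 50 µM or DMSO control for 90 min. Acetyl-H3 detected by indirect ELISA, quantified against acetylated H3 peptide standard curves, […].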
# [15] = target: T3, NAD-dependent protein deacetylase sirtuin-1 (Homo sapiens) (UniProt Q96EB6); experiment: Inhibition of human SIRT1 at 25 uM
# T3 sequence (whole entry): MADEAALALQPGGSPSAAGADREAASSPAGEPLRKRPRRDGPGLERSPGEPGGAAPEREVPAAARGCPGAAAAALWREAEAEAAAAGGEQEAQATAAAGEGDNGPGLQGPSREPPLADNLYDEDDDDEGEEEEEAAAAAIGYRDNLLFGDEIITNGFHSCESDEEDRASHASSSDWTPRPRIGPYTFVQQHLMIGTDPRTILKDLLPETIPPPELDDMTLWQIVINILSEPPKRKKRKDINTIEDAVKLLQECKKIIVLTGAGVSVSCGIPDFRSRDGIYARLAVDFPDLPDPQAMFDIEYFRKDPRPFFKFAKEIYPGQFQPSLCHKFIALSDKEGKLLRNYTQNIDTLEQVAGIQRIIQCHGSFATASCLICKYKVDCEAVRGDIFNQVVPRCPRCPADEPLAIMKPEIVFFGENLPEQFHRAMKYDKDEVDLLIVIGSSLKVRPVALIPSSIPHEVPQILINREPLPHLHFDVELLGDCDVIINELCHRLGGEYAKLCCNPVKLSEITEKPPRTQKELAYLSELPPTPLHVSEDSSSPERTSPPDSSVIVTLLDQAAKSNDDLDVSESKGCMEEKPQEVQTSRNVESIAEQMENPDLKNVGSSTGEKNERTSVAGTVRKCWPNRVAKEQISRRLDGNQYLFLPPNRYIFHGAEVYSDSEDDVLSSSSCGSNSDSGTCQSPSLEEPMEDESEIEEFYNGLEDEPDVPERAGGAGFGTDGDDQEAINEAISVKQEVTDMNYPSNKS
# How it was run: (§5)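 Fluorescent two-stage assay. SIRT1 (1 U/well) or SIRT2 (5 U/well) with Fluor de Lys-SIRT1/2 substrate, NAD+ and compound at 25 µM, 37 °C for 2 h. Developer II containing nicotinamide then stopped the reaction and generated signal, read at ex 360/em 460 nm.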
# [16] = target: T4, NAD-dependent protein deacetylase sirtuin-2 (Homo sapiens) (UniProt Q8IXJ6); experiment: Inhibition of human SIRT2 at 25 uM; how it was run: as §5
# T4 sequence (whole entry): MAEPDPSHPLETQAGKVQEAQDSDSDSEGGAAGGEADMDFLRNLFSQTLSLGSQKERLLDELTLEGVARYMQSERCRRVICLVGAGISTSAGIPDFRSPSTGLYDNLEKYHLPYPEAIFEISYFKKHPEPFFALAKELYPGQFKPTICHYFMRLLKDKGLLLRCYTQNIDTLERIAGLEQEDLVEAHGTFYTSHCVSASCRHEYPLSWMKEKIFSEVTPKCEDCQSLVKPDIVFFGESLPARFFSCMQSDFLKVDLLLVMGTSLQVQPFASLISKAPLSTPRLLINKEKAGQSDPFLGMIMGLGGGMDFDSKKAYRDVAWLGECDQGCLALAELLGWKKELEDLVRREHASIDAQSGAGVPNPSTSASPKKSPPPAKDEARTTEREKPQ
# Chain of Protein arginine N-methyltransferase 1 (Homo sapiens) (Q99873 whole entry, looked up): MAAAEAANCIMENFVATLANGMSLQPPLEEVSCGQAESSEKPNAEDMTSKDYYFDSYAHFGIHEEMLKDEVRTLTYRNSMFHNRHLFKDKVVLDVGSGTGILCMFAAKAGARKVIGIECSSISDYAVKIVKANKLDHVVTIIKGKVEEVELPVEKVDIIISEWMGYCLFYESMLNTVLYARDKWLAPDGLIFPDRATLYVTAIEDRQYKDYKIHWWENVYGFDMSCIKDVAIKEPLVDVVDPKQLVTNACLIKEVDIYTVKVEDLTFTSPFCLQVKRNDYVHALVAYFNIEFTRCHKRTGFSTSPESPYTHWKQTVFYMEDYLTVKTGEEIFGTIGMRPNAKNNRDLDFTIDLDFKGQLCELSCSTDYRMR
# Chain of RmtA (Q5VLE3 whole entry, the tested form may be a part): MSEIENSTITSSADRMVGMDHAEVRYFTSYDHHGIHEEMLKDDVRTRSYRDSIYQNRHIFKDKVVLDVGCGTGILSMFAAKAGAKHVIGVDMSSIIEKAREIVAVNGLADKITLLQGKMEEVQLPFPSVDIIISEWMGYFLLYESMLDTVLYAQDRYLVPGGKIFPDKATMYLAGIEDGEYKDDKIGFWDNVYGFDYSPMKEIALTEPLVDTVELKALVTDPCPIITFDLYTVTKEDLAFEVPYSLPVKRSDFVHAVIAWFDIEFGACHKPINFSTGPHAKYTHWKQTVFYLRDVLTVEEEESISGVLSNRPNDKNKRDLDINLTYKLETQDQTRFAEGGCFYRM
IC50 (RmtA),inhibition [7],Activity [8],Activity [9],Activity [10],inhibition [15],inhibition [16],Structure (SMILES),Activity (U-937 [1]),Activity (U-937 [2]),Activity (U-937 [3]),Activity (U-937 [4]),Activity (U-937 [5]),Activity (U-937 [6]),Activity (U-937 [11]),Activity (U-937 [12]),Activity (U-937 [13]),inhibition (U-937 [14])
–,–,–,–,–,–,–,COc1cc(/C=C/C(=O)CC(=O)/C=C/c2ccc(O)c(OC)c2)ccc1O [CURCUMIN],inactive,8.5%,25.3%,25%,–,–,–,–,–,–
10 µM,60%,Active,Active,Active,73%,48%,O=C(/C=C/c1cc(Br)c(O)c(Br)c1)c1cccc(C(=O)/C=C/c2cc(Br)c(O)c(Br)c2)c1,–,42.6%,–,–,Active,38.8%,Active,Active,Active,83%

# Source: ChEMBL document CHEMBL1144710, “epigenetic multiple ligands: mixed histone/protein methyltransferase, acetyltransferase, and class III deacetylase (sirtuin) inhibitors” (J Med Chem, 2008)
